Test results: ChEMBL document CHEMBL1155016, “Locking the two ends of tetrapeptidic HTLV-I protease inhibitors inside the enzyme” (Bioorg Med Chem, 2008)
Starred links: 1 amine or outer side, 2 acyl side, 3 side chain; linkers in the order of their positions; H or OH if unused. Non-standard residues stand in square brackets, D forms with d. Residues, ends and D or L forms follow the SMILES beside them. X1 = O=C([C@@H](O)[C@H](Cc1ccccc1)N[*:1])[*:2]; Thz(5,5-Me2) = CC1(C)SCN[C@@H]1C(=O)O; Phg = N[C@H](C(=O)O)c1ccccc1; Tle = CC(C)(C)[C@H](N)C(=O)O

Experiments:
Protease = Protease (Human T-cell leukemia virus type I, UniProt Q82134, L40I); test: Inhibition of HTLV1 protease L40I mutant
How it was run: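 HTLV-I protease carrying the L40I substitution, which blocks autolysis and stabilises the enzyme; run by the group's earlier reported protocol; potency given as IC50 in nM.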

[1] = biological target: Protease (Human immunodeficiency virus 1) (UniProt Q9YQ12); test: Inhibition of HIV1 protease at 50 nM
Protease (Human immunodeficiency virus 1), sequence (Q9YQ12 as listed by the source): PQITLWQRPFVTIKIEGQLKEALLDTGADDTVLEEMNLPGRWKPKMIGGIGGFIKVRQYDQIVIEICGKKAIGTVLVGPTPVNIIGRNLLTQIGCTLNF

Protease, sequence (Q82134 entry or part of it L40I): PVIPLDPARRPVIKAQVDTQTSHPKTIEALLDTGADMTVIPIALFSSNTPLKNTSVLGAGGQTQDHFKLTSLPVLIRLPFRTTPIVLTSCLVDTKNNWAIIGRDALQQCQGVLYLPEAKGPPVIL

CC(NC(=O)[C@H]1N(C(=O)[C@@H](O)[C@H](Cc2ccccc2)NC(=O)[C@@H](NC(=O)[C@@H](NC(=O)C(C)(C)C)c2ccccc2)C(C)(C)C)CSC1(C)C)C(C)(C)C (stereo partly drawn)
IC50 (Protease): 97 nM
inhibition [1]: > 98%

CC(C)CC(=O)N[C@H](C(=O)N[C@H](C(=O)N[C@@H](Cc1ccccc1)[C@H](O)C(=O)N1CSC(C)(C)[C@H]1C(=O)NCC1CC1)C(C)(C)C)c1ccccc1
IC50 (Protease): 132 nM
inhibition [1]: > 98%

CCCC(=O)N[C@H](C(=O)N[C@H](C(=O)N[C@@H](Cc1ccccc1)[C@H](O)C(=O)N1CSC(C)(C)[C@H]1C(=O)NCC(C)(C)C)C(C)(C)C)c1ccccc1
IC50 (Protease): 74 nM
inhibition [1]: > 98%

CCC(=O)N[C@H](C(=O)N[C@H](C(=O)N[C@@H](Cc1ccccc1)[C@H](O)C(=O)N1CSC(C)(C)[C@H]1C(=O)NCC1CC1)C(C)(C)C)c1ccccc1
IC50 (Protease): 145 nM
inhibition [1]: > 98%

CC(NC(=O)[C@H]1N(C(=O)[C@@H](O)[C@H](Cc2ccccc2)NC(=O)[C@@H](NC(=O)[C@@H](N)c2ccccc2)C(C)(C)C)CSC1(C)C)C(C)(C)C (stereo partly drawn)
IC50 (Protease): 156 nM
inhibition [1]: > 98%

CC(=O)N[C@H](C(=O)N[C@H](C(=O)N[C@@H](Cc1ccccc1)[C@H](O)C(=O)N1CSC(C)(C)[C@H]1C(=O)NCC1CC1)C(C)(C)C)c1ccccc1
IC50 (Protease): 146 nM
inhibition [1]: > 98%

CC(C)(C)CNC(=O)[C@H]1N(C(=O)[C@@H](O)[C@H](Cc2ccccc2)NC(=O)[C@@H](NC(=O)[C@@H](N)c2ccccc2)C(C)(C)C)CSC1(C)C
IC50 (Protease): 180 nM
inhibition [1]: > 98%

CSCC[C@H](NC(=O)[C@@H](NC(=O)[C@@H]1CCCN1C(=O)[C@@H](O)[C@H](Cc1ccccc1)NC(=O)[C@@H](NC(=O)[C@H](CCC(N)=O)NC(=O)[C@@H]1CCCN1)C(C)C)C(C)C)C(=O)N[C@@H](Cc1cnc[nH]1)C(=O)O
IC50 (Protease): 159 nM
inhibition [1]: > 98%

CC(C)CCNC(=O)[C@H]1N(C(=O)[C@@H](O)[C@H](Cc2ccccc2)NC(=O)[C@@H](NC(=O)[C@@H](NC(=O)CC(C)C)c2ccccc2)C(C)(C)C)CSC1(C)C
IC50 (Protease): 107 nM
inhibition [1]: > 98%

CC(=O)N[C@H](C(=O)N[C@H](C(=O)N[C@@H](Cc1ccccc1)[C@H](O)C(=O)N1CSC(C)(C)[C@H]1C(=O)NC(C)C(C)(C)C)C(C)(C)C)c1ccccc1 (stereo partly drawn)
IC50 (Protease): 106 nM
inhibition [1]: > 98%

CC(=O)N[C@H](C(=O)N[C@H](C(=O)N[C@@H](Cc1ccccc1)[C@H](O)C(=O)N1CSC(C)(C)[C@H]1C(=O)NCC(C)(C)C)C(C)(C)C)c1ccccc1
IC50 (Protease): 113 nM
inhibition [1]: > 98%

CC(C)CCNC(=O)[C@H]1N(C(=O)[C@@H](O)[C@H](Cc2ccccc2)NC(=O)[C@@H](NC(=O)[C@@H](N)c2ccccc2)C(C)(C)C)CSC1(C)C
IC50 (Protease): 372 nM
inhibition [1]: > 98%

CC(C)(C)[C@H](NC(=O)[C@@H](NC(=O)C1CC1)c1ccccc1)C(=O)N[C@@H](Cc1ccccc1)[C@H](O)C(=O)N1CSC(C)(C)[C@H]1C(=O)NCC1CC1
IC50 (Protease): 142 nM
inhibition [1]: > 98%

CC(C)C(=O)N[C@H](C(=O)N[C@H](C(=O)N[C@@H](Cc1ccccc1)[C@H](O)C(=O)N1CSC(C)(C)[C@H]1C(=O)NCC(C)(C)C)C(C)(C)C)c1ccccc1
IC50 (Protease): 78 nM
inhibition [1]: > 98%

CC(C)(C)[C@H](NC(=O)[C@@H](N)c1ccccc1)C(=O)N[C@@H](Cc1ccccc1)[C@H](O)C(=O)N1CSC(C)(C)[C@H]1C(=O)NCC1CC1
IC50 (Protease): 928 nM
inhibition [1]: > 98%

CC(C)(C)CNC(=O)[C@H]1N(C(=O)[C@@H](O)[C@H](Cc2ccccc2)NC(=O)[C@@H](NC(=O)[C@@H](NC(=O)C(C)(C)C)c2ccccc2)C(C)(C)C)CSC1(C)C
IC50 (Protease): 97 nM
inhibition [1]: > 98%

CCC(=O)N[C@H](C(=O)N[C@H](C(=O)N[C@@H](Cc1ccccc1)[C@H](O)C(=O)N1CSC(C)(C)[C@H]1C(=O)NCC(C)(C)C)C(C)(C)C)c1ccccc1
IC50 (Protease): 98 nM
inhibition [1]: > 98%

CCCC(=O)N[C@H](C(=O)N[C@H](C(=O)N[C@@H](Cc1ccccc1)[C@H](O)C(=O)N1CSC(C)(C)[C@H]1C(=O)NCC(C)C)C(C)(C)C)c1ccccc1
IC50 (Protease): 104 nM
inhibition [1]: > 98%

CC(C)CNC(=O)[C@H]1N(C(=O)[C@@H](O)[C@H](Cc2ccccc2)NC(=O)[C@@H](NC(=O)[C@@H](NC(=O)C2CC2)c2ccccc2)C(C)(C)C)CSC1(C)C
IC50 (Protease): 97 nM
inhibition [1]: > 98%

CCC(=O)N[C@H](C(=O)N[C@H](C(=O)N[C@@H](Cc1ccccc1)[C@H](O)C(=O)N1CSC(C)(C)[C@H]1C(=O)NC(C)C(C)C)C(C)(C)C)c1ccccc1 (stereo partly drawn)
IC50 (Protease): 129 nM
inhibition [1]: > 98%

CC(NC(=O)[C@H]1N(C(=O)[C@@H](O)[C@H](Cc2ccccc2)NC(=O)[C@@H](NC(=O)[C@@H](NC(=O)C2CC2)c2ccccc2)C(C)(C)C)CSC1(C)C)C(C)(C)C (stereo partly drawn)
IC50 (Protease): 85 nM
inhibition [1]: > 98%

CC(C)C(C)NC(=O)[C@H]1N(C(=O)[C@@H](O)[C@H](Cc2ccccc2)NC(=O)[C@@H](NC(=O)[C@@H](N)c2ccccc2)C(C)(C)C)CSC1(C)C (stereo partly drawn)
IC50 (Protease): 354 nM
inhibition [1]: > 98%

CCCC(=O)N[C@H](C(=O)N[C@H](C(=O)N[C@@H](Cc1ccccc1)[C@H](O)C(=O)N1CSC(C)(C)[C@H]1C(=O)NCC1CC1)C(C)(C)C)c1ccccc1
IC50 (Protease): 113 nM
inhibition [1]: > 98%

CC(C)CNC(=O)[C@H]1N(C(=O)[C@@H](O)[C@H](Cc2ccccc2)NC(=O)[C@@H](NC(=O)[C@@H](NC(=O)C(C)(C)C)c2ccccc2)C(C)(C)C)CSC1(C)C
IC50 (Protease): 83 nM
inhibition [1]: > 98%

CC(C)(C)CNC(=O)[C@H]1N(C(=O)[C@@H](O)[C@H](Cc2ccccc2)NC(=O)[C@@H](NC(=O)[C@@H](NC(=O)C2CC2)c2ccccc2)C(C)(C)C)CSC1(C)C
IC50 (Protease): 86 nM
inhibition [1]: > 98%

CC(C)CNC(=O)[C@H]1N(C(=O)[C@@H](O)[C@H](Cc2ccccc2)NC(=O)[C@@H](NC(=O)[C@@H](N)c2ccccc2)C(C)(C)C)CSC1(C)C
IC50 (Protease): 332 nM
inhibition [1]: > 98%

CC[C@H](C)[C@H](NC(C)=O)C(=O)N[C@H](C(=O)N[C@@H](Cc1ccccc1)[C@H](O)C(=O)N1CSC(C)(C)[C@H]1C(=O)N[C@H](C(=O)N[C@@H](CCSC)C(N)=O)[C@@H](C)CC)[C@@H](C)CC (Ac-II[X1][Thz(5,5-Me2)]IM-NH2)
IC50 (Protease): 88 nM
inhibition [1]: > 98%

CCCC(=O)N[C@H](C(=O)N[C@H](C(=O)N[C@@H](Cc1ccccc1)[C@H](O)C(=O)N1CSC(C)(C)[C@H]1C(=O)NCCC(C)C)C(C)(C)C)c1ccccc1
IC50 (Protease): 95 nM
inhibition [1]: > 98%

C=CCCC(=O)N[C@H](C(=O)N[C@H](C(=O)N[C@@H](Cc1ccccc1)[C@H](O)C(=O)N1CSC(C)(C)[C@H]1C(=O)NC(C)C(C)C)C(C)(C)C)c1ccccc1 (stereo partly drawn)
IC50 (Protease): 87 nM
inhibition [1]: > 98%

CC(C)CNC(=O)[C@H]1N(C(=O)[C@@H](O)[C@H](Cc2ccccc2)NC(=O)[C@@H](NC(=O)[C@@H](NC(=O)C(C)C)c2ccccc2)C(C)(C)C)CSC1(C)C
IC50 (Protease): 94 nM
inhibition [1]: > 98%

CC(=O)N[C@H](C(=O)N[C@H](C(=O)N[C@@H](Cc1ccccc1)[C@H](O)C(=O)N1CSC(C)(C)[C@H]1C(=O)NC(C)C(C)C)C(C)(C)C)c1ccccc1 (stereo partly drawn)
IC50 (Protease): 136 nM
inhibition [1]: > 98%

CC(C)C(C)NC(=O)[C@H]1N(C(=O)[C@@H](O)[C@H](Cc2ccccc2)NC(=O)[C@@H](NC(=O)[C@@H](NC(=O)C2CC2)c2ccccc2)C(C)(C)C)CSC1(C)C (stereo partly drawn)
IC50 (Protease): 90 nM
inhibition [1]: > 98%

CC(=O)N[C@H](C(=O)N[C@H](C(=O)N[C@@H](Cc1ccccc1)[C@H](O)C(=O)N1CSC(C)(C)[C@H]1C(=O)NCC(C)C)C(C)(C)C)c1ccccc1
IC50 (Protease): 107 nM
inhibition [1]: > 98%

CC(C)CC(=O)N[C@H](C(=O)N[C@H](C(=O)N[C@@H](Cc1ccccc1)[C@H](O)C(=O)N1CSC(C)(C)[C@H]1C(=O)NC(C)C(C)(C)C)C(C)(C)C)c1ccccc1 (stereo partly drawn)
IC50 (Protease): 84 nM
inhibition [1]: > 98%

CCC(=O)N[C@H](C(=O)N[C@H](C(=O)N[C@@H](Cc1ccccc1)[C@H](O)C(=O)N1CSC(C)(C)[C@H]1C(=O)NCC(C)C)C(C)(C)C)c1ccccc1
IC50 (Protease): 105 nM
inhibition [1]: > 98%

CC(C)C(=O)N[C@H](C(=O)N[C@H](C(=O)N[C@@H](Cc1ccccc1)[C@H](O)C(=O)N1CSC(C)(C)[C@H]1C(=O)NC(C)C(C)C)C(C)(C)C)c1ccccc1 (stereo partly drawn)
IC50 (Protease): 122 nM
inhibition [1]: > 98%

CC(C)(C)C(=O)N[C@H](C(=O)N[C@H](C(=O)N[C@@H](Cc1ccccc1)[C@H](O)C(=O)N1CSC(C)(C)[C@H]1C(=O)NCC1CC1)C(C)(C)C)c1ccccc1
IC50 (Protease): 187 nM
inhibition [1]: > 98%

CC(C)C(=O)N[C@H](C(=O)N[C@H](C(=O)N[C@@H](Cc1ccccc1)[C@H](O)C(=O)N1CSC(C)(C)[C@H]1C(=O)NCC1CC1)C(C)(C)C)c1ccccc1
IC50 (Protease): 134 nM
inhibition [1]: > 98%

CC(C)CNC(=O)[C@H]1N(C(=O)[C@@H](O)[C@H](Cc2ccccc2)NC(=O)[C@@H](NC(=O)[C@@H](NC(=O)CC(C)C)c2ccccc2)C(C)(C)C)CSC1(C)C
IC50 (Protease): 102 nM
inhibition [1]: > 98%

CCCC(=O)N[C@H](C(=O)N[C@H](C(=O)N[C@@H](Cc1ccccc1)[C@H](O)C(=O)N1CSC(C)(C)[C@H]1C(=O)NC(C)C(C)(C)C)C(C)(C)C)c1ccccc1 (stereo partly drawn)
IC50 (Protease): 94 nM
inhibition [1]: > 98%

CCC(=O)N[C@H](C(=O)N[C@H](C(=O)N[C@@H](Cc1ccccc1)[C@H](O)C(=O)N1CSC(C)(C)[C@H]1C(=O)NC(C)C(C)(C)C)C(C)(C)C)c1ccccc1 (stereo partly drawn)
IC50 (Protease): 103 nM
inhibition [1]: > 98%

CC[C@H](C)[C@H](NC(=O)[C@H]1N(C(=O)[C@@H](O)[C@H](Cc2ccccc2)NC(=O)[C@@H](NC(=O)[C@@H](NC(C)=O)c2ccccc2)C(C)(C)C)CSC1(C)C)C(N)=O (Ac-[Phg][Tle][X1][Thz(5,5-Me2)]I-NH2)
IC50 (Protease): 144 nM
inhibition [1]: > 98%

CC(C)C(C)NC(=O)[C@H]1N(C(=O)[C@@H](O)[C@H](Cc2ccccc2)NC(=O)[C@@H](NC(=O)[C@@H](NC(=O)C(C)(C)C)c2ccccc2)C(C)(C)C)CSC1(C)C (stereo partly drawn)
IC50 (Protease): 133 nM
inhibition [1]: > 98%

CC(C)C(=O)N[C@H](C(=O)N[C@H](C(=O)N[C@@H](Cc1ccccc1)[C@H](O)C(=O)N1CSC(C)(C)[C@H]1C(=O)NC(C)C(C)(C)C)C(C)(C)C)c1ccccc1 (stereo partly drawn)
IC50 (Protease): 84 nM
inhibition [1]: > 98%
